ChEMBL document CHEMBL3739256, “Design, Synthesis, and Biological Evaluation of 1,2-Dihydroisoquinolines as HIV-1 Integrase Inhibitors” (ACS Med Chem Lett, 2015)
pEC50, pIC50: −log10 of the molar value.

How the values were obtained:
[1] = molecular target: Human immunodeficiency virus type 1 integrase (Human immunodeficiency virus 1, UniProt Q7ZJM1); assay: Inhibition of HIV-1 integrase strand transfer activity preincubated for 30 mins followed by addition of FITC-labelled dsDNA for 1 hr by microplate reader analysis
[2] = molecular target: Human immunodeficiency virus type 1 integrase (Human immunodeficiency virus 1, UniProt Q7ZJM1, G140S); assay: Inhibition of HIV-1 integrase G140S mutant strand transfer activity preincubated for 30 mins followed by addition of FITC-labelled dsDNA for 1 hr by microplate reader analysis
[3] = test system: Human immunodeficiency virus 1; assay: Antiviral activity against HIV-1 infected in human TZM-bl cells assessed as inhibition of viral replication for 48 hrs by bright-Glo luciferase assay; type: functional, organism-based; conditions: Human immunodeficiency virus 1, TZM-bl
In short: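 Antiviral screen in TZM-bl cells, a HeLa clone engineered to express CD4 and CCR5 receptors. Activity is reported as EC50 in μM.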

[4] = Cytotoxicity against human TZM-bl cells after 48 hrs by Cell-titerGlo assay; type: cell-based
[5] = Therapeutic index, ratio of CC50 for human TZM-bl cells to EC50 for HIV-1 infected in TZM-bl cells; type: cell-based; conditions: read-out: Ratio CC50/EC50
In short: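 Index calculated as CC50/EC50, both measured in TZM-bl cells; CC50 is cell-based cytotoxicity at 48 h.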

[6] = Cytotoxicity against human Jurkat cells after 48 to 72 hrs by MTT assay; type: cell-based
[7] = test system: Human immunodeficiency virus 1; assay: Antiviral activity against HIV-1 NL4-3 infected in human jurkat cells assessed as decrease in p24 level at 10 uM after 48 hrs by western blot analysis; type: functional; conditions: Human immunodeficiency virus 1, NL4-3, Jurkat
In short: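 Jurkat cells were treated with compound at 10 μM or left untreated, then infected at MOI 1 with VSV-G-pseudotyped pNL4-3 (WT HIV-1). Supernatants were pelleted, solubilized in lysis buffer and probed on Western blot with a p24 antibody. Band intensity was quantified by densitometry as percent p24 relative to the untreated infected control, with significance at p < 0.05.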

Chain of Human immunodeficiency virus type 1 integrase (Human immunodeficiency virus 1, UniProt Q7ZJM1) (Q7ZJM1 whole entry): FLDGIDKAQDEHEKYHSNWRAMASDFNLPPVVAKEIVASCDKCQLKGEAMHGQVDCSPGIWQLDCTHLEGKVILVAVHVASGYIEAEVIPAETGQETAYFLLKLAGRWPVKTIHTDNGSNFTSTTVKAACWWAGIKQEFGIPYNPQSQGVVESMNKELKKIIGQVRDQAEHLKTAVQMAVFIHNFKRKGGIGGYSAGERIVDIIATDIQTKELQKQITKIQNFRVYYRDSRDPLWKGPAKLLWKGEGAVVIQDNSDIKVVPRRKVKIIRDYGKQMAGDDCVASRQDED
Chain of Human immunodeficiency virus type 1 integrase (Human immunodeficiency virus 1, UniProt Q7ZJM1, G140S) (Q7ZJM1 entry or part of it G140S): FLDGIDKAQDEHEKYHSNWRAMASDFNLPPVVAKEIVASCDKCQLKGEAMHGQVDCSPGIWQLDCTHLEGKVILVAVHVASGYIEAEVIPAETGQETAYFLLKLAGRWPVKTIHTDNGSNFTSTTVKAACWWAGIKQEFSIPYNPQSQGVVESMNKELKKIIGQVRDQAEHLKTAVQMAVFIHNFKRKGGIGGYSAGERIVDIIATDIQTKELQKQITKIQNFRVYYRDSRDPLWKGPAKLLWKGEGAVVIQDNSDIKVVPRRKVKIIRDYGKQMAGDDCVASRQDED

Compound | pIC50 [1] | pIC50 [2] | pEC50 [3] | CC50 at 48 h [4] | selectivity ratio [5] | CC50 [6] | inhibition at 10 µM [7]
COc1ccc(C2=Cc3ccc([N+](=O)[O-])cc3C(CC(C)=O)N2c2ccc(C)cc2)cc1 (stereo not drawn) | 6.22 | 6.19 | 4.58 | 10.6 µM | 0.4 | 33.1 µM | –
COc1ccc(C2=Cc3ccc([N+](=O)[O-])cc3C(CC(C)=O)N2c2ccc(C#N)cc2)cc1 (stereo not drawn) | 5.54 | 5.55 | 4.65 | 15.4 µM | 0.6 | – | –
COc1ccc(C2=Cc3ccc(F)cc3C(CC(=O)C(C)O)N2c2ccc(F)cc2)cc1 (stereo not drawn) | 5.10 | 5.10 | 4.93 | 14 µM | 1.1 | 1.81 µM | –
COc1ccc(C2=Cc3ccc(F)cc3C(CC(=O)C(C)O)N2c2ccc(C)cc2)cc1 (stereo not drawn) | 4.97 | 4.90 | – | 12.7 µM | – | – | –
COc1ccc(C2=Cc3ccc(F)cc3C(CC(C)=O)N2c2ccc(O)cc2)cc1 (stereo not drawn) | 4.92 | 4.85 | 4.67 | 60.5 µM | 2.8 | – | –
Cc1nnc(C(=O)NC(C)(C)c2nc(C(=O)NCc3ccc(F)cc3)c(O)c(=O)n2C)o1 | – | – | 6.82 | > 200 µM | – | > 120 µM | 92%
COc1ccc(C2=Cc3ccc(F)cc3C(CC(=O)C(C)O)N2c2ccc([N+](=O)[O-])cc2)cc1 (stereo not drawn) | 5.28 | 5.26 | 4.90 | 10.1 µM | 0.7 | 6.1 µM | –
COc1ccc(C2=Cc3ccc(F)cc3C(CC(=O)CO)N2c2ccc(O)cc2)cc1 (stereo not drawn) | 4.66 | 4.70 | 4.61 | 47.7 µM | 1.9 | – | –
COc1ccc(C2=Cc3ccc(F)cc3C(C[N+](=O)[O-])N2c2ccc(Cl)cc2)cc1 (stereo not drawn) | 6.15 | 6.10 | 7.52 | 32.2 µM | 1070 | 20.3 µM | 91%
COc1ccc(C2=Cc3ccc(F)cc3C(CC(=O)C(C)O)N2c2ccc(O)cc2)cc1 (stereo not drawn) | 4.60 | 4.60 | 4.71 | 50.9 µM | 2.5 | – | –
COc1ccc(C2=Cc3ccc(F)cc3C(CC(C)=O)N2c2ccc([N+](=O)[O-])cc2)cc1 (stereo not drawn) | – | – | – | 11.2 µM | – | – | –
COc1ccc(C2=Cc3ccc([N+](=O)[O-])cc3C(CC(C)=O)N2c2ccc(F)cc2)cc1 (stereo not drawn) | 6.34 | 6.19 | 4.44 | 7.7 µM | 0.2 | 16.4 µM | –
COc1ccc(C2=Cc3ccc(F)cc3C(CC(C)=O)N2c2ccc(C#N)cc2)cc1 (stereo not drawn) | – | 4.70 | – | – | – | – | –
COc1ccc(C2=Cc3ccc(F)cc3C(CC(=O)CO)N2c2ccc([N+](=O)[O-])cc2)cc1 (stereo not drawn) | 6.09 | 4.33 | 4.98 | 46.4 µM | 4.4 | 57.1 µM | 70.9%
COc1ccc(C2=Cc3ccc(OC)cc3C(C[N+](=O)[O-])N2c2ccccc2)cc1 (stereo not drawn) | – | – | 4.98 | 29.4 µM | 2.8 | 22.1 µM | –
COc1ccc(C2=Cc3ccc(F)cc3C(CC(=O)CO)N2c2ccc(Cl)cc2)cc1 (stereo not drawn) | 4.75 | 4.83 | 4.58 | 8.5 µM | 0.3 | – | –
COc1ccc(C2=Cc3ccc(F)cc3C(CC(=O)CO)N2c2ccc(C)cc2)cc1 (stereo not drawn) | 4.82 | 4.85 | 4.55 | 23.7 µM | 0.8 | – | –
Cc1ccc(C2=Cc3ccccc3C(C[N+](=O)[O-])N2c2ccc(F)cc2)cc1 (stereo not drawn) | – | – | 4.78 | 21.5 µM | 1.3 | 51.2 µM | –
COc1ccc(C2=Cc3ccc(F)cc3C(CC(=O)C(C)O)N2c2ccc(Cl)cc2)cc1 (stereo not drawn) | 4.93 | 4.97 | – | 9.9 µM | – | – | –
COc1ccc(C2=Cc3ccc(F)cc3C(CC(=O)C(C)O)N2c2ccc(C#N)cc2)cc1 (stereo not drawn) | 4.65 | 4.66 | 4.73 | 24.1 µM | 1.2 | – | –
COc1ccc(C2=Cc3ccc([N+](=O)[O-])cc3C(CC(C)=O)N2c2ccc(O)cc2)cc1 (stereo not drawn) | 5.18 | 5.12 | 4.50 | 23.5 µM | 0.7 | – | –
COc1ccc(C2=Cc3ccc(F)cc3C(CC(=O)CO)N2c2ccc(C#N)cc2)cc1 (stereo not drawn) | 5.12 | 5.15 | 4.54 | 39.7 µM | 1.3 | – | –
O=[N+]([O-])CC1c2ccccc2C=C(c2ccccc2)N1c1ccccc1 (stereo not drawn) | – | – | 4.81 | 10.3 µM | 0.6 | 42.3 µM | –
O=[N+]([O-])CC1c2cc([N+](=O)[O-])ccc2C=C(c2ccccc2)N1c1ccc(Cl)cc1 (stereo not drawn) | 5.51 | 5.52 | 5.94 | 26 µM | 22.6 | 24.9 µM | –
